How the values were obtained:
[1] = tested on: Cysteinyl leukotriene receptor (Cavia porcellus); assay: Ability to inhibit the contraction induced by 8 nM LTE4 on isolated guinea pig tracheal strips at 10 uM dose; % antagonism / % basal tension; conditions: Trachea
Cavia porcellus [2] = species on record: Cavia porcellus; assay: Ability to inhibit the contraction induced by 8 nM LTE4 on isolated guinea pig tracheal strips at 4 uM dose; % antagonism / % basal tension; type: functional, Trachea
Cavia porcellus [3] = species on record: Cavia porcellus; assay: Ability to inhibit the contraction induced by 8 nM LTE4 on isolated guinea pig tracheal strips at 1 uM dose; % antagonism / % basal tension; type: functional, Trachea
In short: (§1)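 Guinea pig tracheal spirals were held at 2 g resting tension and stabilized for 60 min, with bath changes every 15 min. Tissues received two 10-min challenges with 8 nM LTE4, each followed by a 60-min wash. Test compound was then added for 10 min, noting any resting-tension change, before a third LTE4 challenge. % inhibition = (2nd−3rd)/2nd×100, corrected for paired vehicle tissue. Significance was tested by paired t test (p<0.05).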

Cavia porcellus [4] = species on record: Cavia porcellus; assay: Ability to inhibit the contraction induced by 8 nM LTE4 on isolated guinea pig tracheal strips at 5 uM dose; % antagonism / % basal tension; type: functional, Trachea
In short: as §1

Cavia porcellus [5] = species on record: Cavia porcellus; assay: Ability to inhibit the contraction induced by 8 nM LTE4 on isolated guinea pig tracheal strips at 10 uM dose; % antagonism / % basal tension, Agonist activity was too great to determine if there was any partial antagonism/100; type: functional; conditions: Trachea, filed as agonist
In short: as §1

Cavia porcellus [6] = species on record: Cavia porcellus; assay: Ability to inhibit the contraction induced by 8 nM LTE4 on isolated guinea pig tracheal strips at 3.3 uM dose; % antagonism / % basal tension
Cavia porcellus [7] = species on record: Cavia porcellus; assay: Ability to inhibit the contraction induced by 8 nM LTE4 on isolated guinea pig tracheal strips at 50 uM dose; % antagonism / % basal tension, compound was checked against BaCl2 as agonist at specified concentration/14; type: functional, Trachea
In short: as §1

SMILES | Ratio [1] | further results
CCCCCCCc1ccc(C/C=C\[C@@H](Sc2ccc(NC(C)=O)cc2)[C@@H](O)CCCC(=O)O)cc1 | 4 | –
CCCc1c(OCC(O)COc2ccc3c(=O)cc(C(=O)O)oc3c2CCC)ccc(C(C)=O)c1O (stereo not drawn) [FPL-55712] | – | Ratio (Cavia porcellus [2]): 62
CCCCCCCc1ccc(C/C=C\[C@@H](SCc2cccc(C(=O)O)c2)[C@@H](O)CCCC(=O)O)cc1 | – | Ratio (Cavia porcellus [3]): 16
CCCCCCCc1ccc(C/C=C\[C@@H](SCc2ccc(C(=O)O)cc2F)[C@@H](O)CCCC(=O)O)cc1 | 63 | –
CCCCCCCc1ccc(C/C=C\[C@@H](SCc2ccc(C(=O)O)cc2OC)[C@@H](O)CCCC(=O)O)cc1 | 74 | Ratio (Cavia porcellus [4]): 31
CCCCCCCc1ccc(C/C=C\[C@@H](SCc2cccc(/C=C/C(=O)O)c2)[C@@H](O)CCCC(=O)O)cc1 | 34 | –
CCCCCCOc1ccc(C/C=C\[C@@H](SCc2ccc(C(=O)O)cc2OC)[C@@H](O)CCCC(=O)O)cc1 | – | Ratio (Cavia porcellus [5]): Agonist activity was too great to determine if there was any partial antagonism
CCCCCCCc1ccc(C/C=C\[C@@H](SCc2ccccc2C(=O)O)[C@@H](O)CCCC(=O)O)cc1 | 39 | –
CCCCCCCc1cccc(C/C=C\[C@@H](SCc2ccc(C(=O)O)cc2OC)[C@@H](O)CCCC(=O)O)c1 | 52 | Ratio (Cavia porcellus [4]): 45
CCCCCCCc1ccc(C/C=C\[C@@H](SCc2ccc(C(=O)O)cc2[N+](=O)[O-])[C@@H](O)CCCC(=O)O)cc1 | 24 | –
CCCCCCOc1ccccc1C/C=C\[C@@H](SCc1ccc(C(=O)O)cc1OC)[C@@H](O)CCCC(=O)O | 24 | –
CCCCCCCc1ccc(C/C=C\[C@@H](SCc2ccc(C(=O)O)cc2N)[C@@H](O)CCCC(=O)O)cc1 | 66 | –
CCCCCCCc1ccc(C/C=C\[C@@H](Sc2ccc(Cl)c(Cl)c2)[C@@H](O)CCCC(=O)O)cc1 | 2 | –
CCCCCCOc1cccc(C/C=C\[C@@H](SCc2ccc(C(=O)O)cc2OC)[C@@H](O)CCCC(=O)O)c1 | 86 | Ratio (Cavia porcellus [6]): 32; Ratio (Cavia porcellus [7]): 14
CCCCCc1ccc(C/C=C\[C@@H](SCc2ccc(C(=O)O)cc2OC)[C@@H](O)CCCC(=O)O)cc1 | 43 | –
CCCCCCCc1ccc(C/C=C\[C@@H](SCc2ccc(N)c(C(=O)O)c2)[C@@H](O)CCCC(=O)O)cc1 | 68 | –
CCCCCCCc1ccc(C/C=C\[C@@H](SCc2cc(C(=O)O)ccc2N)[C@@H](O)CCCC(=O)O)cc1 | 39 | –
CCCCCCCc1ccc(C/C=C\[C@@H](Sc2cccc(N)c2)[C@@H](O)CCCC(=O)O)cc1 | 14 | –
CCCCC/C=C/c1ccc(C/C=C\[C@@H](SCc2ccc(C(=O)O)cc2OC)[C@@H](O)CCCC(=O)O)cc1 | 39 | –
CCCCC/C=C/c1cccc(C/C=C\[C@@H](SCc2ccc(C(=O)O)cc2OC)[C@@H](O)CCCC(=O)O)c1 | 57 | Ratio (Cavia porcellus [3]): 7
CCCCCCCc1ccc(C/C=C\[C@@H](SCc2ccc(C(=O)O)c(N)c2)[C@@H](O)CCCC(=O)O)cc1 | 51 | –
CCCCCCCc1ccc(C/C=C\[C@@H](SCc2ccc(C(=O)O)cc2)[C@@H](O)CCCC(=O)O)cc1 | 37 | –
CCCCCCCc1ccc(C/C=C\[C@@H](SCc2ccc(/C=C/C(=O)O)cc2)[C@@H](O)CCCC(=O)O)cc1 | 38 | –
